# Key:
# Type in all cases: functional
# [1] = system: Trichophyton mentagrophytes; experiment: Antifungal activity against Trichophyton mentagrophytes 445 after 24 hrs by microdilution broth method; conditions: Trichophyton mentagrophytes, 445, 24 h
# Enterococcus sp. [2] = experiment: Antibacterial activity against Enterococcus sp. J 14365/08 after 48 hrs by microdilution broth method; conditions: J 14365/08, 48 h
# Procedure, shortened: (§1)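 Mueller-Hinton broth microdilution (modified M07-A07), pH 7.4 (±0.2). Compounds dissolved in DMSO, tested at final 500 to 0.49 µmol/L. Inoculum in sterile water matched to 0.5 McFarland. Incubated in the dark, humid atmosphere, 35 °C, read at 24 and 48 h visually and at 540 nm. MIC taken as ≥95% growth reduction (IC95) versus control.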
# [3] = system: Staphylococcus epidermidis; experiment: Antibacterial activity against Staphylococcus epidermidis H 6966/08 after 24 hrs by microdilution broth method; conditions: H 6966/08, 24 h; procedure, shortened: as §1
# Staphylococcus aureus [4] = experiment: Antibacterial activity against Staphylococcus aureus CCM 4516/08 after 48 hrs by microdilution broth method; conditions: CCM 4516/08, 48 h
# Lichtheimia corymbifera [5] = experiment: Antifungal activity against Absidia corymbifera 272 after 24 hrs by microdilution broth method; conditions: Lichtheimia corymbifera, 272, 24 h
# Procedure, shortened: (§2)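 CLSI M27-A3 broth microdilution in RPMI 1640 with glutamine, buffered to pH 7.0 with MOPS; DMSO diluent. Yeast inoculum 5 × 10^3 ± 0.2 CFU/mL. Moulds grown on Sabouraud agar 3–10 days before spore harvest, final inoculum 0.5-5 × 10^4 CFU/mL, checked in a Bürker chamber. Incubated dark, humid, 35 °C, read at 24 and 48 h visually and at 540 nm. MIC taken as ≥80% (yeasts) or ≥50% (filamentous) growth reduction versus control.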
# Candida albicans [6] = experiment: Antifungal activity against Candida albicans ATCC 44859 after 48 hrs by microdilution broth method; conditions: ATCC 44859, 48 h; procedure, shortened: as §2
# [7] = system: Mycobacterium tuberculosis; experiment: Antimycobacterial activity against Mycobacterium tuberculosis H37Rv 331/88 after 14 days; conditions: H37Rv 331/88, 336 h
# Staphylococcus aureus [8] = experiment: Antibacterial activity against Staphylococcus aureus CCM 4516/08 after 24 hrs by microdilution broth method; conditions: CCM 4516/08, 24 h
# Mycobacterium kansasii [9] = experiment: Antimycobacterial activity against Mycobacterium kansasii 235/80 after 14 days; conditions: 235/80, 336 h
# Procedure, shortened: (§3)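 Šula's semisynthetic medium micromethod at 37 °C, read after 7, 14 and 21 days. The 1.0 McFarland suspension was diluted 10^-4. MIC determined. 6509/96 is a clinical isolate.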
# Pseudomonas aeruginosa [10] = experiment: Antibacterial activity against Pseudomonas aeruginosa CCM 1961 after 48 hrs by microdilution broth method; conditions: CCM 1961, 48 h; procedure, shortened: as §1
# Aspergillus fumigatus [11] = experiment: Antifungal activity against Aspergillus fumigatus 231 after 24 hrs by microdilution broth method; conditions: Aspergillus fumigatus, 231, 24 h; procedure, shortened: as §2
# Candida tropicalis [12] = experiment: Antifungal activity against Candida tropicalis 156 after 24 hrs by microdilution broth method; conditions: Candida tropicalis, 156, 24 h; procedure, shortened: as §2
# Mycobacterium kansasii [13] = experiment: Antimycobacterial activity against Mycobacterium kansasii 6509/96 after 7 days; conditions: 6509/96, 168 h; procedure, shortened: as §3
# Trichosporon asahii [14] = experiment: Antifungal activity against Trichosporon asahii 1188 after 24 hrs by microdilution broth method; conditions: Trichosporon asahii, 1188, 24 h; procedure, shortened: as §2
# Mycobacterium kansasii [15] = experiment: Antimycobacterial activity against Mycobacterium kansasii 6509/96 after 14 days; conditions: 6509/96, 336 h; procedure, shortened: as §3
# Mycobacterium avium [16] = experiment: Antimycobacterial activity against Mycobacterium avium 330/80 after 21 days; conditions: 330/80, 504 h
# Escherichia coli [17] = experiment: Antibacterial activity against Escherichia coli CCM4517 after 24 hrs by microdilution broth method; conditions: CCM4517, 24 h; procedure, shortened: as §1
# Enterococcus sp. [18] = experiment: Antibacterial activity against Enterococcus sp. J 14365/08 after 24 hrs by microdilution broth method; conditions: J 14365/08, 24 h; procedure, shortened: as §1
# Klebsiella pneumoniae [19] = experiment: Antibacterial activity against ESBL-positive Klebsiella pneumoniae J 14368/08 after 24 hrs by microdilution broth method; conditions: J 14368/08, 24 h; procedure, shortened: as §1
# Mycobacterium kansasii [20] = experiment: Antimycobacterial activity against Mycobacterium kansasii 6509/96 after 21 days; conditions: 6509/96, 504 h; procedure, shortened: as §3
# [21] = system: Trichophyton mentagrophytes; experiment: Antifungal activity against Trichophyton mentagrophytes 445 after 48 hrs by microdilution broth method; conditions: Trichophyton mentagrophytes, 445, 48 h
# Klebsiella pneumoniae [22] = experiment: Antibacterial activity against Klebsiella pneumoniae D 11750/08 after 24 hrs by microdilution broth method; conditions: D 11750/08, 24 h; procedure, shortened: as §1
# Nakaseomyces glabratus [23] = experiment: Antifungal activity against Candida glabrata 20/I after 24 hrs by microdilution broth method; procedure, shortened: as §2
# Nakaseomyces glabratus [24] = experiment: Antifungal activity against Candida glabrata 20/I after 48 hrs by microdilution broth method; procedure, shortened: as §2
# Klebsiella pneumoniae [25] = experiment: Antibacterial activity against Klebsiella pneumoniae D 11750/08 after 48 hrs by microdilution broth method; conditions: D 11750/08, 48 h; procedure, shortened: as §1
# Escherichia coli [26] = experiment: Antibacterial activity against Escherichia coli CCM4517 after 48 hrs by microdilution broth method; conditions: CCM4517, 48 h; procedure, shortened: as §1
# [27] = system: Mycobacterium tuberculosis; experiment: Antimycobacterial activity against Mycobacterium tuberculosis H37Rv 331/88 after 21 days; conditions: H37Rv 331/88, 504 h
# Klebsiella pneumoniae [28] = experiment: Antibacterial activity against ESBL-positive Klebsiella pneumoniae J 14368/08 after 48 hrs by microdilution broth method; conditions: J 14368/08, 48 h; procedure, shortened: as §1
# Mycobacterium kansasii [29] = experiment: Antimycobacterial activity against Mycobacterium kansasii 235/80 after 7 days; conditions: 235/80, 168 h; procedure, shortened: as §3
# Candida tropicalis [30] = experiment: Antifungal activity against Candida tropicalis 156 after 48 hrs by microdilution broth method; conditions: Candida tropicalis, 156, 48 h; procedure, shortened: as §2
# Pichia kudriavzevii [31] = experiment: Antifungal activity against Candida krusei E28 after 24 hrs by microdilution broth method; conditions: E28, 24 h; procedure, shortened: as §2
# Mycobacterium avium [32] = experiment: Antimycobacterial activity against Mycobacterium avium 330/80 after 14 days; conditions: 330/80, 336 h
# Candida albicans [33] = experiment: Antifungal activity against Candida albicans ATCC 44859 after 24 hrs by microdilution broth method; conditions: ATCC 44859, 24 h; procedure, shortened: as §2
# Pseudomonas aeruginosa [34] = experiment: Antibacterial activity against Pseudomonas aeruginosa CCM 1961 after 24 hrs by microdilution broth method; conditions: CCM 1961, 24 h; procedure, shortened: as §1
# Aspergillus fumigatus [35] = experiment: Antifungal activity against Aspergillus fumigatus 231 after 48 hrs by microdilution broth method; conditions: Aspergillus fumigatus, 231, 48 h; procedure, shortened: as §2
# Pichia kudriavzevii [36] = experiment: Antifungal activity against Candida krusei E28 after 48 hrs by microdilution broth method; conditions: E28, 48 h; procedure, shortened: as §2
# Mycobacterium kansasii [37] = experiment: Antimycobacterial activity against Mycobacterium kansasii 235/80 after 21 days; conditions: 235/80, 504 h; procedure, shortened: as §3
# Staphylococcus aureus [38] = experiment: Antibacterial activity against methicillin-resistant Staphylococcus aureus H 5996/08 after 48 hrs by microdilution broth method; conditions: H 5996/08, 48 h
# Trichosporon asahii [39] = experiment: Antifungal activity against Trichosporon asahii 1188 after 48 hrs by microdilution broth method; conditions: Trichosporon asahii, 1188, 48 h; procedure, shortened: as §2
# Staphylococcus aureus [40] = experiment: Antibacterial activity against methicillin-resistant Staphylococcus aureus H 5996/08 after 24 hrs by microdilution broth method; conditions: H 5996/08, 24 h
# [41] = system: Staphylococcus epidermidis; experiment: Antibacterial activity against Staphylococcus epidermidis H 6966/08 after 48 hrs by microdilution broth method; conditions: H 6966/08, 48 h; procedure, shortened: as §1
# Lichtheimia corymbifera [42] = experiment: Antifungal activity against Absidia corymbifera 272 after 48 hrs by microdilution broth method; conditions: Lichtheimia corymbifera, 272, 48 h; procedure, shortened: as §2
smiles,measurement,setting,value
O=C(Nc1cccc(Cl)c1)c1cc([N+](=O)[O-])ccc1O,MIC,[1],250 µM
same,MIC,Enterococcus sp. [2],> 500 µM
same,MIC,[3],62.5 µM
same,MIC,Staphylococcus aureus [4],62.5 µM
same,MIC,Lichtheimia corymbifera [5],> 500 µM
same,MIC,Candida albicans [6],> 500 µM
same,MIC,[7],16 µM
same,MIC,Staphylococcus aureus [8],31.2 µM
same,MIC,Mycobacterium kansasii [9],32 µM
same,MIC,Pseudomonas aeruginosa [10],> 500 µM
same,MIC,Aspergillus fumigatus [11],500 µM
same,MIC,Candida tropicalis [12],> 500 µM
same,MIC,Mycobacterium kansasii [13],32 µM
same,MIC,Trichosporon asahii [14],> 500 µM
same,MIC,Mycobacterium kansasii [15],62.5 µM
same,MIC,Mycobacterium avium [16],125 µM
same,MIC,Escherichia coli [17],> 500 µM
same,MIC,Enterococcus sp. [18],500 µM
same,MIC,Klebsiella pneumoniae [19],> 500 µM
same,MIC,Mycobacterium kansasii [20],62.5 µM
same,MIC,[21],250 µM
same,MIC,Klebsiella pneumoniae [22],> 500 µM
same,MIC,Nakaseomyces glabratus [23],> 500 µM
same,MIC,Nakaseomyces glabratus [24],> 500 µM
same,MIC,Klebsiella pneumoniae [25],> 500 µM
same,MIC,Escherichia coli [26],> 500 µM
same,MIC,[27],16 µM
same,MIC,Klebsiella pneumoniae [28],> 500 µM
same,MIC,Mycobacterium kansasii [29],16 µM
same,MIC,Candida tropicalis [30],> 500 µM
same,MIC,Pichia kudriavzevii [31],500 µM
same,MIC,Mycobacterium avium [32],125 µM
same,MIC,Candida albicans [33],> 500 µM
same,MIC,Pseudomonas aeruginosa [34],> 500 µM
same,MIC,Aspergillus fumigatus [35],500 µM
same,MIC,Pichia kudriavzevii [36],> 500 µM
same,MIC,Mycobacterium kansasii [37],62.5 µM
same,MIC,Staphylococcus aureus [38],62.5 µM
same,MIC,Trichosporon asahii [39],> 500 µM
same,MIC,Staphylococcus aureus [40],62.5 µM
same,MIC,[41],62.5 µM
same,MIC,Lichtheimia corymbifera [42],> 500 µM

# From ChEMBL document CHEMBL3627671, “Novel derivatives of nitro-substituted salicylic acids: Synthesis, antimicrobial activity and cytotoxicity” (Bioorg Med Chem, 2015)
